Experimental data collected from several papers.
Compare with care: the assays were run in different laboratories.
Mode: inhibitor
MET M1250T: Hepatocyte growth factor receptor (MET, Homo sapiens, UniProt P08581, M1250T)
MET: Hepatocyte growth factor receptor (MET, Homo sapiens, UniProt P08581)

`COc1cc2ncnc(Nc3ccc(Oc4ccccc4)c(C)c3C)c2cc1OC` gave an inhibition of -2% (MET M1250T; enzyme activity; 1 µM).
`CN(C)C1CCN(CC#Cc2nn(C3CCCC3)c3nc(NCc4ccccc4)ncc23)C1` (stereo not shown) gave an inhibition of 72% (MET; enzyme activity; FRET; 10 µM).
The inhibition of `CN1CC(Oc2cnc(C#N)cc2-c2ccn3nc(NC(=O)C4CC4)cc3c2)C1` is reported as -19% (MET; enzyme activity; 1 µM).
With `CNC(=O)c1cc(Oc2ccc(NC(=O)Nc3ccc(Cl)c(C(F)(F)F)c3)cc2)ccn1` the inhibition was -13% (MET; enzyme activity; 10 µM).
`CS(=O)(=O)Nc1cccc(-c2csc(NC(=O)CSc3nc4nccnc4c(=O)n3CCc3ccccc3)n2)c1` gave an inhibition of 1% (MET; enzyme activity; 10 µM).
The inhibition of `CC/C(=N\NC(=O)NCc1cccc(O)c1)c1ccc(O)c(C)c1O` is reported as -0.2% (MET M1250T; enzyme activity; 0.1 µM).
`CNC(=O)c1cc2c(Oc3ccc(NC(=O)C4(C(=O)Nc5ccc(F)cc5)CC4)cc3)ccnc2cc1OC` has an inhibition of 100% (Hepatocyte growth factor receptor (MET, Homo sapiens, UniProt P08581, Y1230C); enzyme activity; radiometric; 1 µM).
For `CNc1cccc2cc(C(=O)Nc3ccc(C(=O)O)cc3)c(=O)[nH]c12`, the inhibition was 1.4% (MET; enzyme activity; 10 µM).
For `CSc1nc(C)c(-c2ccnc(Nc3ccc(N4CCOCC4)cc3)c2)[nH]1`, the inhibition was 28.2% (MET; cell-free assay; 10 µM).
With `COc1cc2ncnc(Nc3ccc(Oc4ccccc4)cc3C)c2cc1OC` the inhibition was -1% (MET M1250T; enzyme activity; 1 µM).
